Experiments:
[1] = test system: K562 human myelogenous leukemia cells; test: MTS cell viability assay in K562 cells; assay type: cell-based; conditions: 72 h
How it was run: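 K562 cells were grown in IMDM with 10% FBS and 5% penicillin/streptomycin at 37 °C in 5% CO2. They were seeded at 2000 cells/well, left overnight, then given fresh medium containing the test compound for 72 h. MTS was added for 2 h, with absorbance read at 490 nm against a 690 nm reference. % cell death = (control − sample)/control × 100. IC50 came from dose-response curves, using triplicates from a single experiment ± SEM.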

erythroid cells = conditions: cited from earlier work
[2] = test system: γ-globin mRNA expression in the K562 human myelogenous leukemia cell line; test: γ-globin mRNA expression in K562 cells by RT-qPCR; assay type: cell-based; conditions: K562, concentration not printed (at or near LSD1 IC50)
[3] = test system: γ-globin mRNA expression in human CD34+ erythroid progenitor cells; test: γ-globin mRNA expression in CD34+ erythroid progenitor cells by RT-qPCR; assay type: cell-based
[4] = test system: β-globin mRNA expression in human CD34+ erythroid progenitor cells; test: β-globin mRNA expression in CD34+ erythroid progenitor cells by RT-qPCR; assay type: cell-based; conditions: for Fold increase in β-globin mRNA: concentration not given
Townes SS mice = test: HbF induction in Townes SS mice; assay type: in vivo, mouse; conditions: 10 mg/kg, 2 weeks of treatment
How it was run: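 Townes SS mice were dosed at 10 mg/kg for 2 weeks (route not specified). F-cells and F-reticulocytes were counted by flow cytometry on 5–10 μL of tail-vein blood. γ-Globin was measured by HPLC against each animal's pretreatment baseline. Each value is the mean of three animals + SEM.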

recombinant LSD1/CoREST = recombinant LSD1/CoREST (Homo sapiens, UniProt O60341); conditions: IC50 ND; cited from earlier work
spermine oxidase (SMOX) = conditions: cited from earlier work

In the case of N[C@@H]1C[C@H]1c1ccccc1 (racemic) [Tranylcypromine, tranylcypromine], the “Cytotoxicity in K562 cells (in words)” value [1] is listed as “minimal cytotoxicity” and the “Induction of HbF in erythroid cells (in words)” value (erythroid cells) is listed as “dose-dependent induction”.
For NC(=O)NO [HU, hydroxyurea], the “Fold increase in γ-globin mRNA expression” value [2] was 2.3 fold, the “Increase in γ-globin mRNA (in words, compared with K562)” value [3] was “analogous to levels observed in the K562 line” and the “Fold increase in β-globin mRNA” value [4] was “no effect”.
With c1ccc([C@@H]2C[C@H]2NC2CCNCC2)cc1 [compound 2] the “Effect on β-globin mRNA levels (in words)” value ([4]; both 20 and 50 nM) was “marked decrease”.
In the case of Nc1n[nH]c(NCc2ccccc2Oc2ccc(-c3ccccc3)cc2)n1 [compound 8], the “Increase in HbF-containing erythrocytes (F-cells)” value (Townes SS mice; Townes SS mice, flow cytometry) is listed as “significant increases”, the “Increase in γ-globin (HbF content) by HPLC relative to baseline/pretreatment” value (Townes SS mice; Townes mouse) is listed as 87% and the “LSD1 % inhibition at 10 μM” value (recombinant LSD1/CoREST) is listed as “ND (50.0% inhibition at 10 μM)[52]”. The “Inhibition of spermine oxidase (SMOX) (in words)” value (spermine oxidase (SMOX)) was “inhibit”.
For Hemin, the “Fold increase in γ-globin mRNA expression” value [2] was 2.4 fold, the “Increase in γ-globin mRNA (in words, compared with K562)” value [3] was “analogous to levels observed in the K562 line” and the “Fold increase in β-globin mRNA” value [4] was 1.4 fold.

Source: publication PMC7315572 (ACS Omega, 2020)
